Reference: ChEMBL document CHEMBL3792331, “Identification and synthesis of potent and selective pyridyl-isoxazole based agonists of sphingosine-1-phosphate 1 (S1P1)” (Bioorg Med Chem Lett, 2016)

Tests used:
Rattus norvegicus [1] = assay: Reduction in circulating lymphocytes in Lewis rat at 1 mg/kg, po after 4 hrs; type: functional
Summary of the method: (§1)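 Healthy Lewis rats dosed orally with test article as solution or suspension in vehicle, or vehicle alone. Blood drawn at 4 h and 24 h. Circulating lymphocyte percentage measured by hematology analyzer, expressed as reduction versus the vehicle group. Group average, n = 3–4.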

Plasma = assay: Ratio of plasma concentration Lewis rat at 1 mg/kg, po after 4 hrs to plasma concentration Lewis rat at 1 mg/kg, po after 24 hrs; type: ADME, organism-based; conditions: in vivo
Summary of the method: (§2)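 Lewis rats given 1.0 mg/kg orally as solution or suspension in vehicle. Plasma drug concentration measured in blood drawn at 4 h and 24 h; 4 h/24 h ratio taken from these values.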

[2] = Plasma concentration Lewis rat at 1 mg/kg, po after 4 hrs; type: ADME, organism-based; summary of the method: as §2
Rattus norvegicus [3] = assay: Reduction in circulating lymphocytes in Lewis rat at 1 mg/kg, po after 24 hrs; type: functional; summary of the method: as §1
[4] = Selectivity index, ratio of EC50 for agonist activity at human S1P3 receptor expressed in EDG3-Ga15-bla HEK293T cell membranes to EC50 for agonist activity at human S1P1 receptor expressed in CHO cell membranes; type: cell-based
Summary of the method: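 S1P3/S1P1 ratio of GTPγ[35S] EC50s. Membranes from EDG3-Ga15-bla HEK293T (S1P3) or S1P1/CHO cells, […], 0.2 nM final [35S]GTP. HEPES pH 7.5 buffer with MgCl2, NaCl, EGTA, DTT, GDP, BSA and saponin. 45 min at room temperature, filtration read-out. Each EC50 taken at 50% of the compound's own Ymax.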

[5] = Plasma concentration Lewis rat at 1 mg/kg, po after 24 hrs; type: ADME, organism-based; summary of the method: as §2
[6] = molecular target: Sphingosine 1-phosphate receptor 1 (Homo sapiens, UniProt P21453); assay: Agonist activity at human S1P1 receptor expressed in CHO cell membranes assessed as stimulation of [35S]GTPgamma binding incubated for 45 mins by liquid scintillation counting method
Summary of the method: (§3)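 Membranes from S1P1/CHO cells (S1P1) or EDG3-Ga15-bla HEK293T cells (S1P3), final protein […], with 3-fold compound dilutions. Buffer: 20 mM HEPES pH 7.5, 10 mM MgCl2, 150 mM NaCl, 1 mM EGTA, 1 mM DTT, GDP, 0.1% fatty acid free BSA, saponin. [35S]GTP 0.2 nM final. Room temperature, 45 min. Filtered, washed with water, dried 60 °C. EC50 taken at 50% of each compound's Ymax.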

[7] = molecular target: Sphingosine 1-phosphate receptor 3 (Homo sapiens, UniProt Q99500); assay: Agonist activity at human S1P3 receptor expressed in EDG3-Ga15-bla HEK293T cell membranes assessed as stimulation of [35S]GTPgamma binding incubated for 45 mins by liquid scintillation counting method; set-up: species or system HEK-293T; summary of the method: as §3
Sequence of Sphingosine 1-phosphate receptor 3 (Q99500 whole entry): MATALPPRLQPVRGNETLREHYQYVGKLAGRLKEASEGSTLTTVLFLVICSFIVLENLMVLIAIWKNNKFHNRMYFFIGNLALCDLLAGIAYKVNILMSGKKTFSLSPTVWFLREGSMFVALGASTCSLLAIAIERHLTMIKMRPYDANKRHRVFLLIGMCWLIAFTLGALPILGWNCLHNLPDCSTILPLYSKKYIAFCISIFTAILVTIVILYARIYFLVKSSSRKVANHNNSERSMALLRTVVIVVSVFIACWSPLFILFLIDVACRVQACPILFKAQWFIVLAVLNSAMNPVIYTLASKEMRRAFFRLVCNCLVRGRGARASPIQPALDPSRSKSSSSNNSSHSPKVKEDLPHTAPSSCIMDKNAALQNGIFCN

Sequence of Sphingosine 1-phosphate receptor 1 (P21453 whole entry): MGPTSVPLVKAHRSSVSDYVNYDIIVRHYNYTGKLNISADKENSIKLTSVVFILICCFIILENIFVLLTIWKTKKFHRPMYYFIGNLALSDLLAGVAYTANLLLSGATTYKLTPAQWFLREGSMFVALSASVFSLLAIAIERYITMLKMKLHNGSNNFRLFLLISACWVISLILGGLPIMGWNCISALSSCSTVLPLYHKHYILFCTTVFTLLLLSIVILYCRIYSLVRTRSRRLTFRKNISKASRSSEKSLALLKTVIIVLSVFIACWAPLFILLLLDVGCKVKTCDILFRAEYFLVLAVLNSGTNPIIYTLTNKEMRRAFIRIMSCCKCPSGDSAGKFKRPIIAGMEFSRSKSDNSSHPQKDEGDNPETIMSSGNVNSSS

Ratio (Plasma)	concentration at 4 h [2]	concentration at 24 h [5]	EC50 [6]	EC50 [7]	SMILES	inhibition in vivo at 1 mg/kg (Rattus norvegicus [1])	inhibition in vivo at 1 mg/kg (Rattus norvegicus [3])	Ratio EC50 [4]
3	2130 nM	–	–	–	O=C(O)C1CN(Cc2ccc(-c3noc(-c4onc(-c5ccccc5)c4C(F)(F)F)n3)cc2)C1	78%	91%	–
30	292 nM	9.9 nM	–	–	CCCc1c(-c2nc(-c3ccc(CN4CC(C(=O)O)C4)cc3)no2)noc1-c1ccccn1	81%	53%	2500
12	318 nM	26 nM	0.21 nM	630 nM	CCCc1c(-c2ccccn2)noc1-c1nc(-c2ccc(CN3CC(C(=O)O)C3)cc2)no1	82%	85%	3000
